Assay [1] has as its target T1, Cereblon/Ikaros (Homo sapiens) (UniProt Q96SW2+Q13422). The experiment in a line: Protac activity at CRBN/ IKZF1 in human MM1S cells assessed as CRBN degradation at 100 nM to 1 uM after 16 hrs by Western blot analysis. It is filed as cell-based. Summed up:
(§1)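 MM1S multiple myeloma cells were exposed to each compound for 16 h at the indicated concentrations, including 100 nM and 1 μM. Lysates were analysed by western blot for CRBN and for the neo-substrate IKZF1.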

Assay [2] has as its target T1, Cereblon/Ikaros (Homo sapiens). Put plainly: Protac activity at CRBN/ IKZF1 in human MM1S cells assessed as IKZF1 degradation by measuring IKZF1/tubulin ratio at 0.1 uM after 16 hrs by Western blot analysis relative to tubulin. The format is cell-based. On the set-up: unit not given here. In a few lines: as §1
For orientation: Immunoblotting shows a protein as a band on a membrane.

For assay [3] the target is unchanged. The experiment in a line: Protac activity at CRBN/ IKZF1 in human MM1S cells assessed as reduction in IKZF1 degradation at 0.001 to 0.01 uM after 16 hrs by Western blot analysis. The format is cell-based.
Assay [4] concerns MM1.S. Put plainly: Antiproliferative activity against human MM1S cells at 1 nM to 10 uM after 4 hrs by CellTiter-Glo assay. It is filed as functional, cell-based.
In assay [5] the target is T1, Cereblon/Ikaros (Homo sapiens). Put plainly: Protac activity at CRBN/ IKZF1 in human MM1S cells assessed as Bax protein expression at 0.1 to 10 uM after 16 hrs by Western blot analysis relative to tubulin. It is filed as cell-based.

Calls of active or inactive are those of the source. The calls are words filed in the database; no cut-off is given here. *1 amine or outer side, *2 acyl side, *3 side chain or, on linkers, in order; H or OH if unused. Where a SMILES comes first, the peptide text is derived from it. The star is where a group is joined. X1 = O=C1CCC(N2C(=O)c3cccc(NCCCOCCCCOCCCN*)c3C2=O)C(=O)N1; Suc = O=C(CCC(=O)[*:2])[*:1]

Activity and Ratio data for 8 compounds are collected here from ChEMBL document CHEMBL4373656, “A MedChem toolbox for cereblon-directed PROTACs” (Medchemcomm, 2019).

With `O=C(CC12CC3CC(CC(C3)C1)C2)NCCCOCCOCCOCCCNc1cccc2c1C(=O)N(C1CCC(=O)NC1=O)C2=O` (stereo not given), the result in assay [1] was inactive. In addition, the Ratio in assay [2] came to 24.

For the compound `O=C1CCC(N2C(=O)c3cccc(NCCOCCOCCNc4cccc5c4C(=O)N(C4CCC(=O)NC4=O)C5=O)c3C2=O)C(=O)N1` (stereo not given), the Ratio in assay [2] was 79.

In the case of `O=C(CC12CC3CC(CC(C3)C1)C2)NCCOCCOCCOCCNc1cccc2c1C(=O)N(C1CCC(=O)NC1=O)C2=O` (stereo not given), the outcome in assay [1] was inactive. For the same compound, the Ratio in assay [2] was determined as 16.

Take `Cc1ncsc1-c1ccc(CNC(=O)[C@@H]2C[C@@H](O)CN2C(=O)[C@@H](NC(=O)CCCCOCCCCCOCCCCCCNc2cccc3c2C(=O)N(C2CCC(=O)NC2=O)C3=O)C(C)(C)C)cc1` (stereo not given in full): the Ratio in assay [2] is 99.

Turning to `O=C(CC12CC3CC(CC(C3)C1)C2)NCCOCCOCCNc1cccc2c1C(=O)N(C1CCC(=O)NC1=O)C2=O` (stereo not given), the outcome in assay [1] was inactive. For the same compound, the Ratio in assay [2] was 7.1. Besides, the result in assay [3] and in assay [4] was Active.

Regarding `CSCC[C@H](NC(=O)[C@@H]1CCCN1C(=O)[C@@H](NC(=O)CCC(=O)NCCCOCCCCOCCCNc1cccc2c1C(=O)N(C1CCC(=O)NC1=O)C2=O)C(C)C)C(=O)N[C@@H](CC(C)C)C(=O)N[C@@H](CCCCN)C(=O)O` (stereo not given in full) ({X1-Suc}-VPMLK-OH), the result in assay [5] was inactive.

Turning to `O=C(CC12CC3CC(CC(C3)C1)C2)NCCCOCCCCOCCCNc1cccc2c1C(=O)N(C1CCC(=O)NC1=O)C2=O` (stereo not given), in assay [1], the outcome was inactive. Also, the Ratio in assay [2] amounted to 30.

On to `O=C(CC12CC3CC(CC(C3)C1)C2)NCCCOCCOCCCNc1cccc2c1C(=O)N(C1CCC(=O)NC1=O)C2=O` (stereo not given), for which the outcome in assay [1] was inactive. The Ratio in assay [2] was 15.
